Reference: ChEMBL document CHEMBL1137987, “O-alkoxyamidine prodrugs of furamidine: in vitro transport and microsomal metabolism as indicators of in vivo efficacy in a mouse model of Trypanosoma brucei rhodesiense infection” (J Med Chem, 2004)

Key:
Mus musculus [1] = test: In vivo effect on average days of survival was measured upon oral dose at 400 mg/kg in STIB900 mouse model; assay type: functional
Summary of the method: (§1)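 Mice infected with T. b. rhodesiense STIB900 got four daily doses: intraperitoneal for the parent amidine (4 × 10 mg/kg), oral for the prodrugs (4 × 25, 4 × 50 or 4 × 100 mg/kg/day). Read-out is mean days of survival per group, followed to 60 days.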

[2] = test system: Trypanosoma brucei rhodesiense; test: In vitro inhibitory activity against Trypanosoma brucei rhodesiense evaluated in vitro
Caco-2 [3] = test: Apparent permeability determined across the Caco-2 cell monolayers in both apical (AP) to basolateral (BL) directions; assay type: functional, cell-based; conditions: Homo sapiens
Caco-2 [4] = test: Apparent permeability determined across the Caco-2 cell monolayers in both basolateral (BL) to apical (AP) directions; assay type: functional, cell-based; conditions: Homo sapiens
[5] = Half-life in human liver microsomes was determined; assay type: ADME, Microsome
Summary of the method: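 Substrate at 10 µM final (from 5 mM methanol stocks) in 100 mM potassium phosphate pH 7.4 with 0.2 mg/mL pooled human liver microsomes. Preincubated 5 min, then started with 1 mM NADPH. Samples taken at 0–90 min, quenched with acetonitrile on ice, centrifuged, and supernatant analysed by HPLC-UV or LC-MS. Half-life from substrate loss.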

Mus musculus [6] = test: In vivo effect on average days of survival was measured upon oral dose at 100 mg/kg in STIB900 mouse model; assay type: functional; summary of the method: as §1
Mus musculus [7] = test: In vivo effect on average days of survival was measured upon oral dose at 200 mg/kg in STIB900 mouse model; assay type: functional; summary of the method: as §1
Mus musculus [8] = test: In vivo effect (cures) determined by number of mice that survived (1) and are parasite free (4) for 60 days upon oral dose, observed in STIB900 mouse model
Mus musculus [9] = test: In vivo effect (cures) determined by number of mice that survived (2) and are parasite free (4) for 60 days upon oral dose, observed in STIB900 mouse model
Mus musculus [10] = test: In vivo effect (cures) determined by number of mice that survived (4) and are parasite free (4) for 60 days upon oral dose, observed in STIB900 mouse model
Mus musculus [11] = test: In vivo effect (cures) determined by number of mice that survived (0) and are parasite free (8) for 60 days upon intraperitoneal dose, observed in STIB900 mouse model; assay type: functional
Summary of the method: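 T. b. rhodesiense STIB900 acute infection in mice, 4 mice per group (8 in one group). Four daily doses (4 × mg/kg/day); the parent amidine was given intraperitoneally and the prodrugs orally. A cure is a mouse surviving and parasite-free at 60 days, reported as cured/treated.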

Mus musculus [12] = test: In vivo effect on average days of survival was measured upon intraperitoneal dose at 40 mg/kg in STIB900 mouse model; assay type: functional; summary of the method: as §1

Row | SMILES | Survival days (Mus musculus [1]) | IC50 [2] [µM] | Papp (Caco-2 [3]) | Papp (Caco-2 [4]) | half-life [5] [min] | Survival days (Mus musculus [6]) | Survival days (Mus musculus [7]) | Dose (Mus musculus [8]) [mg/kg] | Dose (Mus musculus [9]) [mg/kg] | Dose (Mus musculus [10]) [mg/kg] | Dose (Mus musculus [11]) [mg/kg] | Survival days (Mus musculus [12])
1 | CCCCONC(=N)c1ccc(-c2ccc(-c3ccc(C(=N)NOCCCC)cc3)o2)cc1 | 9 | 1.9 |  |  |  |  |  |  |  |  |  | 
2 | CCCCCCONC(=N)c1ccc(-c2ccc(-c3ccc(C(=N)NOCCCCCC)cc3)o2)cc1 | 6 | 5.7 |  |  |  |  |  |  |  |  |  | 
3 | CONC(=N)c1ccc(-c2ccc(-c3ccc(C(=N)NOC)cc3)o2)cc1 [PAFURAMIDINE] | >60 | 14.6 | 6.04e-05 | 3.75e-05 | 4.16 | >60 | >60 | 100 | 200 | 400 |  | 
4 | CCONC(=N)c1ccc(-c2ccc(-c3ccc(C(=N)NOCC)cc3)o2)cc1 | >60 | 0.645 | 5.9e-06 | 3.7e-06 | 32 | 32 |  |  |  | 400 |  | 
5 | CCCONC(=N)c1ccc(-c2ccc(-c3ccc(C(=N)NOCCC)cc3)o2)cc1 | >47.5 | 0.472 |  |  | 60 |  |  | 400 |  |  |  | 
6 | CC(C)ONC(=N)c1ccc(-c2ccc(-c3ccc(C(=N)NOC(C)C)cc3)o2)cc1 | 48 | 12.6 |  |  |  |  |  |  | 400 |  |  | 
7 | N=C(N)c1ccc(-c2ccc(-c3ccc(C(=N)N)cc3)o2)cc1 [FURAMIDINE] |  | 0.0045 | 3.8e-07 | 8.5e-07 |  |  |  |  |  |  | 40 | >46
8 | N=C(NO)c1ccc(-c2ccc(-c3ccc(/C(N)=N\O)cc3)o2)cc1 | 50 | 66.4 |  |  |  |  |  |  |  |  |  | 
